Sampled rows, rich in hits. Any-hit rate of the full collection: about 3%.
Insulin prom inh = inhibitors of insulin promoter-driven GFP, primary screen, imaging, TRM-6 cells (human fetal islet line), eGFP reporter, cell count | hit rate 0.9% among 130,000 | inhibition, % at 2 µM | AID 1273, 2008 | reporter expression induced with tamoxifen;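 active = inhibition above the mean plus 3 SD, with well images judged a real hit on visual review, cut at about 60% in these data, passing the limit was not always enough; inconclusive = inhibition over the cutoff but images rejected on review; inactive = inhibition not above the cutoff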
RAM inhibit = inhibitors of the yeast RAM network, primary screen, dse1pr::URA3 reporter, 5-FOA selection | S. cerevisiae dse1pr::URA3 reporter, 5-FOA growth OD615, 2 d; analog-sensitive cbk1-as2 kinase mutant strain | inhibition, % at 50 µM | hit rate 1.8% among 190,000 | AID 868, 2007;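 active = inhibition above a set limit, 3 SD over mean compound inhibition, cut at about 8.4% in these data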;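 note: 0% = DMSO-only wells with no growth and 100% = 10 µM 1-NA-PP1 full growth; inhibition rescues growth on 5-FOA so higher OD means more RAM inhibition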
Insulin prom up = insulin promoter activators in MIN6 cells, imaging, high-content screening, mouse beta cells | MIN6 insulin promoter-GFP reporter; hits give high values | z-score at 5 µM | hit rate 0.3% among 190,000;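 active = z-score above 3 at 5 µM with at least 500 cells counted in the well; inconclusive = wells under 500 cells, flagged as cytotoxic or low count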
Yeast life ext = compounds extending yeast replicative lifespan, primary screen, S. cerevisiae, OD615; S. cerevisiae growth with nicotinamide; deaD strain in restrictive glucose medium; inhibition of the nicotinamide effect, % at 10 µM; hit rate 0.68% among 130,000;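 active = inhibition above a set limit, placed 3 SD over the median of all compounds, cut at about 26% in these data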;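 note: 0% = nicotinamide-treated wells and 100% = cells grown without nicotinamide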
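Test system: DeaD-strain S. cerevisiae / Buffer or medium: restrictive glucose medium / Also added: nicotinamide 1.5 mM / Doses: one concentration, 10 µM, DMSO 0.25% / Schedule: 48 h at 30 °C / Signal: OD615 measurement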
Yeast growth inh = growth inhibitors of yeast BB579 in restrictive medium, primary screen, yeast lifespan-shortening project, S. cerevisiae; hit rate 0.51% among 140,000; OD615, 48 h; inhibition, % at 10 µM;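 active = inhibition above a set limit, 3 SD over the mean compound inhibition, cut at about 44% in these data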
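System: DeaD yeast strain BB579; buffer or medium: CSMM-D dextrose restrictive medium; technique: OD at 615 nm; schedule: 4 h cell preincubation, 48 h compound exposure, 30 °C humidified; doses: single 10 µM dose; controls: amphotericin B 10 µg/mL, positive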
An asterisk follows results filed as active; i = inactive; ? = inconclusive; . = no result given.

SMILES	Insulin prom inh	RAM inhibit	Insulin prom up	Yeast life ext	Yeast growth inh
Cc1ccc(/C=C/C(=O)O)cc1S(=O)(=O)Nc1ccc2c(c1)OCO2	.	8.8*	-0.01	.	.
COC(=O)c1sc2ccccc2c1N	.	1	0.04	-14	10
O=c1cc2oc3cc(O)c(O)cc3c(-c3ccccc3O)c-2cc1O	.	.	15*	.	.
COc1cc2c3nnc(-c4ccc(F)cc4)c-3cn(Cc3ccccc3F)c2cc1OC	i	4	6.3*	.	.
COC(=O)CC1C(=O)NCCN1C(=S)NC(=O)c1sc2ccccc2c1Cl (stereo not given)	-33	-1	-1.2	.	.
O=C(Nc1ccccc1N1CCOCC1)C1(c2ccc(Cl)cc2)CCC1	.	9.2*	-0.81	.	.
Cc1ccc(O)c(-c2cc(C(=O)Nc3ccc(S(=O)(=O)N4CC(C)OC(C)C4)cc3)[nH]n2)c1 (stereo not given)	-24	8.9*	-0.56	-3	-71
CC1=CC2=NC(=O)/C(=C\c3cccn3CCOc3cccc(C)c3)C(=N)N2O1	-27	9.3*	-0.56	16	-15
N#C/C(=C\c1ccc(-c2ccccc2)cc1)c1nc(-c2ccco2)cs1	.	8.4*	0.21	2	-50
Cc1ccc(-n2c3nc(=O)[nH]c(=O)c-3cc3c(C)nn(-c4ccccc4)c32)c(C)c1	-27	5	0.16	1	-20
O=C1CSC(=S)N1c1cccnc1	-68	-1	-1.7	-2	44*
Cc1ccc(C(C(=O)NCC2CCCO2)N(Cc2ccccc2)C(=O)c2ccc(-c3ccccc3)[nH]2)o1 (stereo not given)	?	10*	-0.57	1	-73
CCc1cccc(NC(=O)CCSCCC(=O)Nc2cccc(CC)c2)c1	-90	9.9*	0.68	-10	-10
Cc1ccc(CSc2nc3ccccc3cc2C=O)cc1	-45	10*	1.6	30	-11
Cc1ccc(-c2noc(CSc3nnc(Cc4ccccc4)n3-c3ccc(Cl)cc3)n2)cc1	0	8.5*	.	7	-17
COc1ccccc1N1CCN(C2CC(=O)N(C)C2=O)CC1 (stereo not given)	.	1	0.04	.	.
CSCCC(NC(=O)c1ccccc1)C(=O)OCC(=O)Nc1ccc(C)c(Cl)c1 (stereo not given)	-14	6	-0.22	-7	-37
CCOC(=O)c1cc(NC(=O)c2ccc(OC)cc2)c(=O)oc1-c1ccccc1	21	11*	-0.46	3	-11
COc1ccc([N+](=O)[O-])cc1NC(=O)CSCc1ccccc1C	-36	8.6*	-0.23	1	-54
OCCN1CCN(c2ncnc3c2c(-c2ccccc2)cn3-c2ccc(F)cc2)CC1	-33	2	-1.9	.	.
C=C(C)CSc1nc2ncccc2[nH]1	71*	0	-0.44	-7	-26
CC(C)Nc1ccc(C(CC(N)=O)NC(=O)Cc2ccc(Br)cc2)cc1[N+](=O)[O-] (stereo not given)	.	.	-0.4	.	.
COc1ccc(NC(=O)C2CCCN2S(=O)(=O)c2cccc3cccnc23)c(OC)c1 (stereo not given)	.	0	0.34	-12	98*
CCCCN(CCCC)C(=O)C[n+]1cccc(/C=N/O)c1	71*	6	0.58	.	.
Cc1ccc2c(c1)N(CC(=O)NC1CCC(C)CC1)C(=O)CO2 (stereo not given)	-46	-1	-0.24	9	-10
SMILES	Insulin prom inh	RAM inhibit	Insulin prom up	Yeast life ext	Yeast growth inh
O=c1c(N2CCOCC2)c(N2CCOCC2)c1=O	.	.	3*	.	.
S=C1SCN(Cc2cccnc2)CN1Cc1ccccc1	25	0	0.81	.	.
Fc1ccccc1N1CCN(CCCNc2ccc3nncn3n2)CC1	.	2	0.98	27*	-15
COc1ccc(N2CCN(c3ccc(N4C(=O)CC(C)C4=O)cc3[N+](=O)[O-])CC2)cc1 (stereo not given)	77*	2	0.05	.	.
CCSc1nc(-c2ccc(OC)cc2)ccc1C#N	13	8.7*	-0.41	-15	-51
O=[N+]([O-])c1ccc(OCCO)c(P(=O)(c2ccccc2)c2ccccc2)c1	.	.	0.18	.	.
CS(=O)(=O)c1ccc2nc(NC(=O)c3ccc(S(=O)(=O)NCC4CCCO4)cc3)sc2c1 (stereo not given)	-14	0	0.44	.	.
Cc1cc(CN(C)C(=O)CC2C(=O)NCCN2Cc2c(F)cccc2Cl)on1 (stereo not given)	.	.	0.4	.	.
O=C(/C=C/c1ccc(F)cc1)NC(Cc1c[nH]c2ccccc12)C(=O)O (stereo not given)	.	7	-0.01	.	.
CCn1c(=O)c(C(=O)Nn2c(C)nc3ccccc3c2=O)c(O)c2ccccc21	30	0	0.11	-23	99*
O=C(CSc1ccc(Cl)cc1)NC1CCCC1	.	-1	0.3	-4	-5
COc1ccc(Cc2nc(-c3ccc(-n4cccc4)cc3)no2)cc1	.	6	.	-4	-27
CCOc1cc(C(=O)Nc2ncn[nH]2)cc(OCC)c1OCC	.	0	-0.28	.	.
O=S(=O)([N-]c1nc2ccccc2nc1-[n+]1ccccc1)c1ccc(F)cc1	.	0	0.17	.	.
Cc1cc(C)cc(-n2nc(C)cc2N)c1	72*	0	.	-24	1
COCCNC(=O)/C(C#N)=C/c1ccc(-c2ccc(S(=O)(=O)N3CCOCC3)cc2)o1	14	3	0.23	11	-6
CC1CC(=O)C2=C(C1)OC(N)=C(C#N)C2c1coc2ccccc2c1=O (stereo not given)	-32	0	3*	18	-15
CCNC(=S)N/N=C(\C)c1ccc(N2CCOCC2)cc1	20	1	0.43	1	-10
COc1ccc(N(CC(=O)Nc2nccs2)S(=O)(=O)c2c(C)[nH]c(=O)[nH]c2=O)cc1	79*	5	0.62	.	.
CCOC(=O)N=Nc1c(O)n(Cc2ccccc2)c2ccccc12	.	11*	.	.	.
O=C(OCc1cccc(F)c1)c1ccc2c(c1)-c1ccccc1C2=O	.	8	-0.3	-21	-1
O=C(NC1CC1)C1=C[C@@H](c2ccc(Br)cc2)C[C@@H](OCc2ccc(CO)cc2)O1	.	.	-0.62	.	.
OCCC1CN(Cc2cc(F)ccc2-n2cccn2)CCN1C1CCCC1 (stereo not given)	.	.	-0.24	.	.
O=[N+]([O-])c1ccccc1N/N=C\c1ccccc1Cl	.	1	0.06	-2	-46
C#CCNC(=O)C1=C[C@H](c2ccc3c(c2)OCO3)[C@@H](CCCO)[C@H](OCC)O1	.	1	0.22	.	.
SMILES	Insulin prom inh	RAM inhibit	Insulin prom up	Yeast life ext	Yeast growth inh
CO/N=C/C(=N\Nc1ccccc1)C(=O)c1ccccc1	8	2	-0.2	.	.
O=C(Nc1ccc(F)c([N+](=O)[O-])c1)C(=O)c1c(O)[nH]c2ccccc12	-45	1	-0.52	.	.
CCS(=O)(=O)c1ccc(O)c(NC(=O)Nc2ccccc2OC)c1	.	.	0.24	.	.
CC(C)c1ccc(O)c(NC(=O)c2ncn[nH]2)c1	64	1	0.06	-11	-25
Cc1ccc(S(=O)(=O)N2CCCC(C(=O)NCCC(C)C)C2)cc1 (stereo not given)	.	1	-0.05	.	.
Cc1cccc(NC(=O)/C=C/c2ccc([N+](=O)[O-])s2)c1	.	5	.	2	-34
CC(C)C(=O)NNC(=O)CSc1nnnn1C(C)C	.	-1	0.13	.	.

Screening data: PubChem, several laboratories
